From ChEMBL document CHEMBL1144702, “Synthesis and structure-activity relationship studies on tryprostatin A, an inhibitor of breast cancer resistance protein” (Bioorg Med Chem, 2008)
Active and inactive are the calls of the source. The rule behind the calls is not given here.

Assays:
[1] = Antiproliferative activity against mouse tsFT210 cells after 48 hrs by WST-8 assay; assay type: functional, cell-based; conditions: tsFT210, 48 h
In short: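 tsFT210 cells (temperature-sensitive cdc2 mutant from mouse mammary carcinoma FM3A), kept in RPMI 1640 with 10% fetal calf serum at 32 °C; exponentially growing cells exposed to compound at 32 °C for 48 h, then WST-8 added for 4 h at 37 °C; absorbance at 450 nm read to estimate cell number; IC50 reported.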

[2] = Cell cycle arrest in mouse tsFT210 cells assessed as accumulation at G1 phase at 100 uM after 18 hrs by flow cytometry; assay type: functional, cell-based
In short: (§1)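 Synchronous-culture assay: tsFT210 cells seeded at 1x10^5 cells/mL, preincubated 1 h at 32 °C, then incubated with compound 18 h at 32 °C; morphology checked by microscopy; DNA content by flow cytometry after staining with 50 μg/mL propidium iodide, 0.1% sodium citrate, 0.2% NP-40; nuclei/chromosomes stained with Hoechst 33258 after KCl swelling and Carnoy fixation.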

[3] = target: DNA topoisomerase 2-alpha (Homo sapiens) (UniProt P11388); assay: Inhibition of topoisomerase 2 assessed as relaxation of supercoiled DNA at 100 uM
Sequence of DNA topoisomerase 2-alpha (Homo sapiens) (P11388 whole entry): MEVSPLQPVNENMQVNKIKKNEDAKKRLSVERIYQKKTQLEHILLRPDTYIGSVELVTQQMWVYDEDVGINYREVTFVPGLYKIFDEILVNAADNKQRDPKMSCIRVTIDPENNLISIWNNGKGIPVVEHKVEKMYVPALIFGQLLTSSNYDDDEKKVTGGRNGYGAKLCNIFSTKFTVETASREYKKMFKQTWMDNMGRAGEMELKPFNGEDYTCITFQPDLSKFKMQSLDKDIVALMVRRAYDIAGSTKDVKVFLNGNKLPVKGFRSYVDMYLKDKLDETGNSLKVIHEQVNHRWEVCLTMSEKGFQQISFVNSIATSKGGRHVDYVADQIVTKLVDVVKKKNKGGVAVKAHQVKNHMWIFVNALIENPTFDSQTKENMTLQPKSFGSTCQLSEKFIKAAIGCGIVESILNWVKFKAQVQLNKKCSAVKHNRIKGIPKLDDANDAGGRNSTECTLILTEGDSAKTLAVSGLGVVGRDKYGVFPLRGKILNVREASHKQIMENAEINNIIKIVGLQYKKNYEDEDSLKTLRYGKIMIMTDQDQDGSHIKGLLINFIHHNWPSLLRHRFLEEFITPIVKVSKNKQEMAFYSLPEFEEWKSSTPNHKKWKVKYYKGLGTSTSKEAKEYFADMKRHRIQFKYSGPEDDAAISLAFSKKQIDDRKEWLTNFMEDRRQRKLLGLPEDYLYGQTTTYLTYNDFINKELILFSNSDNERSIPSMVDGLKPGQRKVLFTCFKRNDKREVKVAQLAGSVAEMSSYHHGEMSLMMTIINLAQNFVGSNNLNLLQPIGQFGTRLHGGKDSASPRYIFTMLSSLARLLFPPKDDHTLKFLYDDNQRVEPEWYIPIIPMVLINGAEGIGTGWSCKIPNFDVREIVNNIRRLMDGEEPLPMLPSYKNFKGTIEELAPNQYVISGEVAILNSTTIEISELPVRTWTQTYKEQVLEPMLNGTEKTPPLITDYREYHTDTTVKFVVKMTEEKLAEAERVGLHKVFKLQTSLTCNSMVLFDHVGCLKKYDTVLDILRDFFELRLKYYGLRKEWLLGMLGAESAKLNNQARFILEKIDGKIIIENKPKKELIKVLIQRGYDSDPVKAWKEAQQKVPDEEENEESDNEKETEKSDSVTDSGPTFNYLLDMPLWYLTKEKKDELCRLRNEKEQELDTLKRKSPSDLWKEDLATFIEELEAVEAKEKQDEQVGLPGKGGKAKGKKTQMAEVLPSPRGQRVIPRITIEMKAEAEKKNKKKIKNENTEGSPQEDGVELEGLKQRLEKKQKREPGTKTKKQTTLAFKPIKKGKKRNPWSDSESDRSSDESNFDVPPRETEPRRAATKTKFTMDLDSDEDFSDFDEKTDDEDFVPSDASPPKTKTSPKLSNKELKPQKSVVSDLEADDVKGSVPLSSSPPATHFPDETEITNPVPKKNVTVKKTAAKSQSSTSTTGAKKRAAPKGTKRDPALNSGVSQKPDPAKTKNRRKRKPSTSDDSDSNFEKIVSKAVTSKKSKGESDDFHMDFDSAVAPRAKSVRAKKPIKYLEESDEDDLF

[4] = Inhibition of tubulin polymerization in presence of microtubule-associated proteins
In short: (§2)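 Tubulin containing MAPs in PME buffer (100 mM PIPES pH 6.9, 2 mM EGTA, 1 mM MgSO4) with GTP and drug in DMSO, tubulin added last; 37 °C, absorbance change at 351 nm over 10 min. Drug concentration varied across runs for delta absorbance versus concentration curves; colchicine standard curves made for each tubulin batch.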

[5] = Cytotoxicity against human H520 cells at 10 uM after 72 hrs by Cell Titer 96 Aqueous Non-Radioactive assay; assay type: functional; conditions: NCI-H520, 72 h, read-out: Inhibition
In short: (§3)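 MCF7, NCI-H520 or PC-3 cells (RPMI-1640, 10% FBS) plated 1 × 10^4/well, 24 h at 37 °C, exposed 72 h to drug at 10 or 100 μM in DMSO or EtOH vehicle (controls usually 0.2%). Survival by MTS/PMS formazan absorbance at 490 nm, plate blank subtracted, as percent of vehicle wells; quadruplicate; etoposide or m-AMSA positive controls.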

[6] = Cytotoxicity against human H520 cells at 100 uM after 72 hrs by Cell Titer 96 Aqueous Non-Radioactive assay; assay type: functional; conditions: NCI-H520, 72 h, read-out: Inhibition; in short: as §3
MCF7 [7] = assay: Cytotoxicity against human MCF7 cells at 10 uM after 72 hrs by Cell Titer 96 Aqueous Non-Radioactive assay; assay type: functional; conditions: MCF7, 72 h, read-out: Inhibition; in short: as §3
MCF7 [8] = assay: Cytotoxicity against human MCF7 cells at 100 uM after 72 hrs by Cell Titer 96 Aqueous Non-Radioactive assay; assay type: functional; conditions: MCF7, 72 h, read-out: Inhibition; in short: as §3
PC-3 [9] = assay: Cytotoxicity against human PC3 cells at 10 uM after 72 hrs by Cell Titer 96 Aqueous Non-Radioactive assay; assay type: functional; conditions: PC-3, 72 h, read-out: Inhibition; in short: as §3
PC-3 [10] = assay: Cytotoxicity against human PC3 cells at 100 uM after 72 hrs by Cell Titer 96 Aqueous Non-Radioactive assay; assay type: functional; conditions: PC-3, 72 h, read-out: Inhibition; in short: as §3
MCF7 [11] = assay: Cytotoxicity against human MCF7 cells after 72 hrs by Cell Titer 96 Aqueous Non-Radioactive assay; assay type: functional; conditions: MCF7, 72 h
In short: (§4)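 MCF7, NCI-H520 and PC-3 cells in RPMI-1640 + 10% FBS, 2 mM L-glutamine, 0.1 mM non-essential amino acids; 1 × 10^4 cells/well, 24 h at 37 °C, then drug in DMSO or EtOH (<1%) for 72 h. Cells under 50% survival at 100 μM retested over further concentrations for GI50. MTS/PMS read at 490 nm, blank subtracted, versus vehicle wells; quadruplicate or more.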

PC-3 [12] = assay: Cytotoxicity against human PC3 cells after 72 hrs by Cell Titer 96 Aqueous Non-Radioactive assay; assay type: functional; conditions: PC-3, 72 h; in short: as §4
CCRF-CEM = assay: Cytotoxicity against human CCRF-CEM cells; assay type: functional
[13] = Cytotoxicity against human HL60 (TB) cells; assay type: functional; conditions: HL-60
K562 = assay: Cytotoxicity against human K562 cells; assay type: functional
MOLT-4 = assay: Cytotoxicity against human MOLT4 cells; assay type: functional
RPMI-8226 = assay: Cytotoxicity against human RPMI8226 cells; assay type: functional
SR = assay: Cytotoxicity against human SR cells; assay type: functional
HOP-92 = assay: Cytotoxicity against human HOP92 cells; assay type: functional
EKVX = assay: Cytotoxicity against human EKVX cells; assay type: functional
COLO 205 = assay: Cytotoxicity against human COLO205 cells; assay type: functional
OVCAR-3 = assay: Cytotoxicity against human OVCAR-3 cells; assay type: functional
IGROV-1 = assay: Cytotoxicity against human IGROV1 cells; assay type: functional
DU-145 = assay: Cytotoxicity against human DU145 cells; assay type: functional
LOX IMVI = assay: Cytotoxicity against human LOX IMVI cells; assay type: functional
[14] = Cytotoxicity against human […]; assay type: functional
BT-549 = assay: Cytotoxicity against human BT549 cells; assay type: functional
UO-31 = assay: Cytotoxicity against human UO31 cells; assay type: functional
[15] = Inhibition of tubulin polymerization in presence of microtubule-associated proteins at 60 uM; in short: as §2
HT-29 = assay: Cytotoxicity against human HT29 cells; assay type: functional
[16] = Cell cycle arrest in mouse tsFT210 cells assessed as accumulation at G2/M phase at 100 uM after 18 hrs by flow cytometry; assay type: functional, cell-based; in short: as §1

Row | Compound | IC50 [1] [µM] | Activity [2] | percent cell survival relative to vehicle at 10 µM [5] [%] | cell survival (% of vehicle control) at 100 µM [6] [%] | cell survival (% of vehicle control) at 10 µM (MCF7 [7]) [%] | cell survival (% of vehicle control) at 100 µM (MCF7 [8]) [%] | percent cell survival relative to vehicle control at 10 µM (PC-3 [9]) [%] | percent cell survival at 100 µM (PC-3 [10]) [%] | GI50 (MCF7 [11]) [µM] | GI50 (PC-3 [12]) [µM] | GI50 (CCRF-CEM) [µM] | GI50 [13] [µM] | GI50 (K562) [µM] | GI50 (MOLT-4) [µM] | GI50 (RPMI-8226) [µM] | GI50 (SR) [µM] | GI50 (EKVX) [µM] | GI50 (COLO 205) [µM] | GI50 (OVCAR-3) [µM] | GI50 (IGROV-1) [µM] | other results
1 | COc1ccc2c(C[C@@H]3NC(=O)[C@@H]4CCCN4C3=O)c(Cc3ccccc3)[nH]c2c1 | > 100 |  |  |  |  |  |  |  |  |  |  |  |  |  |  |  |  |  |  |  | 
2 | COc1ccc2c(C[C@@H]3NC(=O)[C@@H]4CCCN4C3=O)c(CC=C(C)C)n(Cc3ccccc3)c2c1 | 55 |  |  |  |  |  |  |  |  |  |  |  |  |  |  |  |  |  |  |  | 
3 | C=CCn1c(CC=C(C)C)c(C[C@@H]2NC(=O)[C@@H]3CCCN3C2=O)c2ccc(OC)cc21 | 75 |  |  |  |  |  |  |  |  |  |  |  |  |  |  |  |  |  |  |  | 
4 | C=CCn1cc(C[C@@H]2NC(=O)[C@@H]3CCCN3C2=O)c2ccc(OC)cc21 | 62 | Active |  |  |  |  |  |  |  |  |  |  |  |  |  |  |  |  |  |  | 
5 | COc1ccc2c(C[C@H]3NC(=O)[C@H]4CCCN4C3=O)c(CC=C(C)C)[nH]c2c1 |  |  | 81.7 | 75.2 | > 100 | > 100 | > 100 | 83.7 | > 25 | > 25 | > 25 | > 25 | > 25 | > 25 | > 25 | > 25 | > 25 | > 25 | > 25 | > 25 | Activity [3]: inactive; IC50 [4]: > 700 µM; GI50 (HOP-92): 23.1 µM; GI50 (DU-145): > 25 µM; GI50 (LOX IMVI): > 25 µM; GI50 [14]: > 25 µM; GI50 (BT-549): > 25 µM; GI50 (UO-31): > 25 µM
6 | CC(C)=CCc1[nH]c2ccccc2c1C[C@@H]1NC(=O)[C@@H]2CCCN2C1=O [TRYPROSTATIN B] |  |  | 77.6 | 60.5 | 88.2 | 66.7 | 95.5 | 68.9 | > 100 | > 100 | > 100 | > 100 | 56.1 | > 100 | > 100 | 50.6 | > 100 | > 100 | > 100 | > 100 | IC50 [4]: > 700 µM; GI50 (HOP-92): 43.1 µM; GI50 (DU-145): > 100 µM; GI50 (LOX IMVI): > 100 µM; GI50 [14]: > 100 µM; GI50 (BT-549): 58.2 µM; GI50 (UO-31): > 100 µM
7 | COc1ccc2c(C[C@@H]3NC(=O)[C@H](Cc4ccccc4)NC3=O)c(CC=C(C)C)[nH]c2c1 | 10 |  |  |  |  |  |  |  |  |  |  |  |  |  |  |  |  |  |  |  | 
8 | COc1ccc2c(C[C@H]3NC(=O)[C@@H]4CCCN4C3=O)c(CC=C(C)C)[nH]c2c1 |  |  | > 100 | > 100 | > 100 | > 100 | > 100 | > 100 | 25.5 | 21.7 | 11.9 | 35 | 17.7 | 12.2 | 7.76 | 11.3 | > 50 | 12.4 | > 50 | > 50 | inhibition [15]: < 2%; GI50 (HT-29): 16.1 µM; GI50 (DU-145): 40 µM; GI50 (LOX IMVI): 33.5 µM; GI50 [14]: 13 µM; GI50 (BT-549): 9.77 µM; GI50 (UO-31): 27.3 µM
9 | COc1ccc2c(C[C@@H]3NC(=O)[C@H]4CCCN4C3=O)c(CC=C(C)C)[nH]c2c1 |  |  | 99.3 | 98.5 | > 100 | 99 | > 100 | > 100 | > 100 | > 100 | 99.4 | > 100 | > 100 | > 100 | 92 | 76.9 | > 100 | > 100 | 85.5 | 50 | inhibition [15]: < 2%; GI50 (HOP-92): 16.8 µM; GI50 (HT-29): 40.3 µM; GI50 (DU-145): > 100 µM; GI50 (LOX IMVI): > 100 µM; GI50 [14]: > 100 µM; GI50 (BT-549): > 100 µM; GI50 (UO-31): > 100 µM
10 | COc1cc2c(c(OC)c1OC)-c1ccc(OC)c(=O)cc1[C@@H](NC(C)=O)CC2 [COLCHICINE] |  |  |  |  |  |  |  |  |  |  |  |  |  |  |  |  |  |  |  |  | IC50 [4]: 44.9 µM
11 | C=CCc1[nH]c2cc(OC)ccc2c1C[C@@H]1NC(=O)[C@@H]2CCCN2C1=O | 60 | Active |  |  |  |  |  |  |  |  |  |  |  |  |  |  |  |  |  |  | Activity [16]: Active
12 | COc1ccc2c(C[C@@H]3NC(=O)[C@H](C(C)C)NC3=O)c(CC=C(C)C)[nH]c2c1 | 19 | Active |  |  |  |  |  |  |  |  |  |  |  |  |  |  |  |  |  |  | Activity [16]: Active
13 | COc1ccc2c(C[C@@H]3NC(=O)[C@@H]4CCCN4C3=O)cn(Cc3ccccc3)c2c1 | 46 | Active |  |  |  |  |  |  |  |  |  |  |  |  |  |  |  |  |  |  | 
